The source of these data is article PMC4378865 (Journal of biomolecular screening, 2014).

Broadly, the IC50 is the point on the concentration scale where inhibition reaches its midpoint. A lower IC50 goes with greater potency. A word on the pIC50: it is the IC50 on a negative log10 scale, so that one unit is a factor of ten. High values mean a low IC50, low ones a high IC50. For orientation: % inhibition means the share of the control response that was lost under treatment. Higher therefore signals a response far below the control. One may read the Hill slope as a measure of the steepness of the concentration-response curve.

Data set [1] addresses T1, T. brucei MetRS (Trypanosoma brucei brucei, UniProt Q38C91).
T1 sequence (Q38C91 1-773): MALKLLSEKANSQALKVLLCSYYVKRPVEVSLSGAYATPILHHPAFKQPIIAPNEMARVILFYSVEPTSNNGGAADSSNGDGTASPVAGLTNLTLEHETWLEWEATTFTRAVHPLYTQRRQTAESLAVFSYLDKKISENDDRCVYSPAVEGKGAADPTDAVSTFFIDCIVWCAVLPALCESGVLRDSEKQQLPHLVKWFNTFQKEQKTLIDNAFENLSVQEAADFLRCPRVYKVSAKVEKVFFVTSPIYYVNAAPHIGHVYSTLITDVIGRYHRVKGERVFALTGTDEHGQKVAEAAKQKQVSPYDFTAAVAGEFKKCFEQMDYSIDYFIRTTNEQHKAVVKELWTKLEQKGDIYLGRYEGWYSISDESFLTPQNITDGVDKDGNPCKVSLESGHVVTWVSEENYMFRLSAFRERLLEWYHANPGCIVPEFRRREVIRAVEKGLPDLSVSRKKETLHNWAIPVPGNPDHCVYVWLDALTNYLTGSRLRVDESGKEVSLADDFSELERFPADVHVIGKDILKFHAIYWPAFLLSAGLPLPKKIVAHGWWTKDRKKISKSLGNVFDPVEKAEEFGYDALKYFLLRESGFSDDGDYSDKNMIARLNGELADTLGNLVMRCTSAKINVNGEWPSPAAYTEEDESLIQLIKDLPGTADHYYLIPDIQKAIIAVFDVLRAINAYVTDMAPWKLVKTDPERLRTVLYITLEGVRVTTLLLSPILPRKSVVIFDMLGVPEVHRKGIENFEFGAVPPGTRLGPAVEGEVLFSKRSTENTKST
In words: Orthogonal fluorescence polarization AMP production assay. It counts as biochemical. The essentials:
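Concentration-response was run in triplicate as a 10-point serial dilution from 120 µM. AMP was detected by FP with a Transcreener AMP²/GMP² reagent (Cy5, excitation 620 nm, emission 688 nm), with FP = (S − P)/(P + S). Percent inhibition was normalized per plate between DMSO-only wells and wells with 1.5 µM reference inhibitor.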
On the technique in general: In fluorescence polarisation assays a small probe gives low polarisation when free and higher when bound to something large.

Another data set deals with Jurkat cells. In words: Jurkat cell cytotoxicity counterscreen. It counts as cell-based. The method in brief:
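Jurkat E6.1 suspension cells grown in RPMI-1640 with 10% dialyzed FBS, NEAA, pyruvate, HEPES, glutamine and antibiotic-antimycotic at 37 °C, 5% CO₂. CellTiter-Glo added, 10 min RT, then luminescence read. Tested in triplicate. Data normalized per plate: 8 µM doxorubicin as high control, DMSO as low control.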
(In general: A counterscreen serves to expose hits that act by an unwanted route or on another target.)

Data set [2] addresses T1, T. brucei MetRS. Briefly: Luminescence. It counts as biochemical.
Data set [3] concerns the target T1, T. brucei MetRS. Briefly: Aminoacylation assay, incorporation of [3H]L-methionine into tRNA. It counts as biochemical.
In data set [4] the target is T1, T. brucei MetRS. To be noted: formerly shown; cited from earlier work.
For data set [5] the following is noted: cited from earlier work.
In data set [6] the target is T2, human mitochondrial MetRS (Homo sapiens, UniProt Q96GW9).
T2 sequence (Q96GW9 30-593): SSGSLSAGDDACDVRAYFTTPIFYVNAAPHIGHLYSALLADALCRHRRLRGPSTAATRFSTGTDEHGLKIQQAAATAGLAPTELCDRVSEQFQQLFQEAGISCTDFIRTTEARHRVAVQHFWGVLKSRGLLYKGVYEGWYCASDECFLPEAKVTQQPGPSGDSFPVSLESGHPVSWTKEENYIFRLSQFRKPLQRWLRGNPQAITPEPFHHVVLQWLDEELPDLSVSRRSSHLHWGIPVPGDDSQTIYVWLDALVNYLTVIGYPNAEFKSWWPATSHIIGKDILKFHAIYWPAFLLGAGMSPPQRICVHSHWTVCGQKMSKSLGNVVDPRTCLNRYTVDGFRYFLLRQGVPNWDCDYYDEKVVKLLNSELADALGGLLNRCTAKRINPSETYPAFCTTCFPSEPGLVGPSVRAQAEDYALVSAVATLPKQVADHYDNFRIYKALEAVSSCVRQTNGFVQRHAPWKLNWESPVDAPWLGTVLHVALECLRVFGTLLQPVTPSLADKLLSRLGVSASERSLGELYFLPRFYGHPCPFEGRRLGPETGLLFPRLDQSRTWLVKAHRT
In words: Aminoacylation assay, selectivity counterscreen. It counts as biochemical.

Where [7] appears, read: fluorescence polarization assay.
Where [8] appears, read: luminescence ATP depletion assay, 1536-well.

`Cn1nc(C(F)(F)F)c(-c2cccc(C(F)(F)F)c2)c1NC(=O)Nc1ccc(F)cc1` [CID 2810697]: the “activity in fluorescence polarization assay” value on T. brucei MetRS [1] (dose response curve) is “inactivity”.

For `O=C(Cn1cc(C(=O)C(=O)N2CCOCC2)c2ccccc21)Nc1cccc(C(F)(F)F)c1` [CID 2973195], the figures for the IC50 with Jurkat cells (Jurkat cytotoxicity assay), on T. brucei MetRS [1] (setting [7]) and against T. brucei MetRS [2] (setting [8]) were over 83 µM, 292 nM and 171 nM, respectively. The pIC50 is listed as under 4.08 in the data set on Jurkat cells (Jurkat cytotoxicity assay), 6.53 against T. brucei MetRS [1] (setting [7]) and 6.77 against T. brucei MetRS [2] (setting [8]).

Regarding `O=C(CN1CCSC1=NCc1ccccc1)c1ccc(Cl)c(Cl)c1` [CID 4656759], the “% inhibition” value at T. brucei MetRS [3] was determined as 28%.

As for `O=C(CCCSc1ccc(Cl)cc1)Nc1ccccc1O` [CID 16312830], in the data set with Jurkat cells (dose response, highest dilution 83.3 M), the “activity in the Jurkat cytotoxicity assay” value is “activity”.

Regarding `Oc1cc(NCCCNCc2cc(Cl)cc(Cl)c2)nc2ccccc12` [CID 18353708, 2-((3-((3,5-dichlorobenzyl)amino)propyl)amino)quinolin-4(1H)-one, reference compound], the figures for the IC50 on T. brucei MetRS [1] and against T. brucei MetRS [2] were 30.3 ± 4.81 nM and 24.2 ± 2.74 nM, respectively. Moreover, the Hill slope at T. brucei MetRS [1] (fluorescence polarization assay, N=3) is reported as 4.34 ± 0.17; at T. brucei MetRS [2] (luminescence ATP depletion assay, N=11), 4.41 ± 0.56. The “inhibition of T. brucei MetRS” value at T. brucei MetRS [4] is given as “sub-micromolar inhibition”. The bioavailability result in data set [5] is reported as “poor bioavailability”.

On to `COc1cccc(NC(=O)CSc2nnc3c(n2)[nH]c2ccc(C)cc23)c1` [CID 24793614], for which, at T. brucei MetRS [2] (setting [8]), it took 44 nM to reach half-maximal inhibition (IC50).

Turning to `CN(Cc1cc(Cl)cc(Cl)c1)[C@H]1C[C@H]2c3[nH]c4ccccc4c3CCN2C(=O)[C@H]1CO` [CID 46902334], the “% inhibition” value in data set [6] (at 1, human mitochondrial MetRS) was 14.3%; in data set [6] (at 10, human mitochondrial MetRS), 80.3%.
